pIC50: −log10 of the molar value.
What follows are compounds tested against T1, Plasminogen activator inhibitor 1 (Homo sapiens, UniProt P05121) (assay: Inhibitory activity against plasminogen activator inhibitor-1).

pIC50	SMILES
5.21	CC(/C=C/c1ccc(OCc2ccc(Cl)c(Cl)c2)cc1)n1oc(=O)[nH]c1=O (centres undefined)
5.05	CC/C(=C\Cn1oc(=O)[nH]c1=O)c1ccc(OCc2cc(C(F)(F)F)cc(C(F)(F)F)c2)cc1
5.24	CC(/C=C/c1ccc(OCc2cccc(C(F)(F)F)c2)cc1)n1oc(=O)[nH]c1=O (centres undefined)
5.66	CCCCC(CCn1oc(=O)[nH]c1=O)c1cccc(Oc2cccc(C)c2)c1 (centres undefined)
5.72	CCCC/C(=C\Cn1oc(=O)[nH]c1=O)c1cccc(Oc2cc(Cl)cc(Cl)c2)c1
6.41	O=c1[nH]c(=O)n(C(CCc2ccc(OCc3cc(C(F)(F)F)cc(C(F)(F)F)c3)cc2)c2ccccc2)o1 (centres undefined)
6.17	O=c1[nH]c(=O)n(C(CCc2ccc(OCc3cccc(Cl)c3)cc2)c2ccccc2)o1 (centres undefined)
4.83	O=c1[nH]c(=O)n(C/C=C/c2ccc(OCc3cc(C(F)(F)F)cc(C(F)(F)F)c3)cc2)o1

What follows are compounds tested against T1, Plasminogen activator inhibitor 1 (assay: In vitro concentration required for inhibition of tissue type plasminogen activator by plasminogen activator inhibitor-1 at concentration 25 um).
How it was run: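 Recombinant human PAI-1 (140 nM) preincubated 1 h at room temperature with compound (1-100 µM final, ≤0.2% DMSO) in pH 6.6 buffer. Recombinant human tPA (70 nM; PAI-1:tPA 2:1) then added for 30 min, followed by the chromogenic tPA substrate Spectrozyme-tPA, with A405 read at 0 and 60 min.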
Target sequence in this assay (P05121 whole entry): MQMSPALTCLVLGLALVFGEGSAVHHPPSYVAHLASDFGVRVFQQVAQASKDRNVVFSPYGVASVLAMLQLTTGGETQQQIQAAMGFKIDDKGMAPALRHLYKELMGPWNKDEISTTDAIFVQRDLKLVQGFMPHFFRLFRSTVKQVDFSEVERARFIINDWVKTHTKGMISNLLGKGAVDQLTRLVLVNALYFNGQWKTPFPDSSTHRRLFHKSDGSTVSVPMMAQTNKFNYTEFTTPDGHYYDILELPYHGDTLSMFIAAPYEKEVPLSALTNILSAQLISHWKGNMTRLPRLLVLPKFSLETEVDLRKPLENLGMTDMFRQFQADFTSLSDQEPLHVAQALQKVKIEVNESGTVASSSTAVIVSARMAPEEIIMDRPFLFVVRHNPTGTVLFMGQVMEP

SMILES	pIC50
C/C(=C\Cn1oc(=O)[nH]c1=O)c1cccc(OCc2ccccn2)c1	4.62
C/C(=C/Cn1oc(=O)[nH]c1=O)c1cccc(COc2cc(C(F)(F)F)cc(C(F)(F)F)c2)c1	5.14
C/C(=C\Cn1oc(=O)[nH]c1=O)c1cccc(OCc2cc(C(F)(F)F)cc(C(F)(F)F)c2)c1	5.03
C/C(=C\Cn1oc(=O)[nH]c1=O)c1cccc(COc2cc(C(F)(F)F)cc(C(F)(F)F)c2)c1	5.28
O=c1[nH]c(=O)n(C/C=C/c2cc(OCc3ccc(C(F)(F)F)cc3)cc(OCc3ccc(C(F)(F)F)cc3)c2)o1	5.60
COc1cc(/C=C/Cn2oc(=O)[nH]c2=O)ccc1OCc1ccc(Cl)c(Cl)c1	5.49
C/C(=C\Cn1oc(=O)[nH]c1=O)c1cccc(OCc2ccccc2-c2ccccc2)c1	5.64
O=c1[nH]c(=O)n(C/C=C/c2cc(OCc3ccc(Cl)cc3)cc(OCc3ccc(Cl)cc3)c2)o1	5.68
O=c1[nH]c(=O)n(C/C=C/c2cc(OCc3ccc(Cl)c(Cl)c3)ccc2Cl)o1	5.42

Each compound was assayed against T1, Plasminogen activator inhibitor 1 (assay: In vitro inhibition of plasminogen activator inhibitor-1 at concentration 25 um).
Target sequence in this assay (P05121 whole entry, looked up): as the sequence (P05121 whole entry) above

inhibition [%]	SMILES
24	C/C(=C\Cn1oc(=O)[nH]c1=O)c1cccc(OCc2ccccc2)c1
37	C/C(=C\Cn1oc(=O)[nH]c1=O)c1cccc(OCc2cccc(C)c2)c1
